The record followed here is ChEMBL document CHEMBL4627381, “Licochalcone A Selectively Resensitizes ABCG2-Overexpressing Multidrug-Resistant Cancer Cells to Chemotherapeutic Drugs” (J Nat Prod, 2020).

One data set deals with T1, ABCG2 (Homo sapiens, UniProt Q9UNQ0).
T1 sequence (Q9UNQ0 whole entry): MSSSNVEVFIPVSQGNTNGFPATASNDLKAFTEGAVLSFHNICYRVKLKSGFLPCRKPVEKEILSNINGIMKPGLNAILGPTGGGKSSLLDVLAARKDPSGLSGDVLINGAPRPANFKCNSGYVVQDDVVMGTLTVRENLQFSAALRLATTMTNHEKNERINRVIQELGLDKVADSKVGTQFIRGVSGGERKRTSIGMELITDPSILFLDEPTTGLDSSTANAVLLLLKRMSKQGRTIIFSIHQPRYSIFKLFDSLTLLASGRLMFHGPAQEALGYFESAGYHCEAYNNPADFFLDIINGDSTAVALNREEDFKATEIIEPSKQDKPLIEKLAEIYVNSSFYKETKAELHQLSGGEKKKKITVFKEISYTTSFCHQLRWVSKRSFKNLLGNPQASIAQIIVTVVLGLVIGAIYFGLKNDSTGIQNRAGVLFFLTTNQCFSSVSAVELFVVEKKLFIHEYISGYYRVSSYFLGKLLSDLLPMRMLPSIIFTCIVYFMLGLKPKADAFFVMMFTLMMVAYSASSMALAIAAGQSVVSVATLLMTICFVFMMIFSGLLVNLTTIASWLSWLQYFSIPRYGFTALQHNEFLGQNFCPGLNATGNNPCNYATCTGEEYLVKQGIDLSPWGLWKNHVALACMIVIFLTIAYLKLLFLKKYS
Put plainly: Modulation of ABCG2 (unknown origin) expressed in High Five insect cell vesicle membrane assessed as maximal stimulation of ATPase activity after 20 mins by colorimetric assay relative to baseline. Conditions: membrane vesicles of High Five insect cells expressing ABCG2, read-out: Activity. The method in brief: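 Membrane vesicles from ABCG2-expressing High Five cells were incubated with LCA (0–390 μM) at 37 °C for 20 min in 50 mM MES-Tris pH 6.8 with ouabain, DTT, NaN3, EGTA and KCl, ±0.3 mM vanadate. Liberated Pi was read by molybdate/ascorbate colorimetry at 880 nm. Vi-sensitive activity = activity minus activity with vanadate; mean ± SD of three experiments.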

Data set [1] relates to S1-M1-80. Put plainly: Potentiation of topotecan-induced apoptosis in human S1-M1-80 cells harboring ABCG2 (unknown origin) assessed as necrotic cells at 10 uM incubated for 48 hrs by annexin V/propidium iodide staining based flow cytometry (reference value: 0.4%). Format: functional. (In general: A flow cytometer gives signals particle by particle.)
Data set [2] relates to S1-M1-80. Put plainly: Potentiation of topotecan-induced apoptosis in human S1-M1-80 cells harboring ABCG2 (unknown origin) assessed as viable cells at 10 uM incubated for 48 hrs by annexin V/propidium iodide staining based flow cytometry (reference value: 90.6%). The data set is classed as functional. The note with it: S1-M1-80, 48 h, read-out: Activity.
For data set [3], the target named is T2, Broad substrate specificity ATP-binding cassette transporter ABCG2 (Homo sapiens, UniProt Q9UNQ0).
T2 sequence (Q9UNQ0 whole entry): T1 sequence (Q9UNQ0 whole entry)
Put plainly: Inhibition of ABCG2 (unknown origin)-mediated pheophorbide A efflux in human S1 cells incubated for 1 hr by FACScan flow cytometry. Format: cell-based. Conditions: s1, 1 h. The method in brief:
(§1)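 Cells held drug-free 7 days. 3 × 10^5 cells were suspended in IMDM with 5% FCS and loaded with pheophorbide A (ex 395/em 670 nm) for 1 h, with or without LCA (20 μM for single-concentration accumulation) or Ko143 3 μM as reference. Read immediately by flow cytometry. Efflux inhibition was run over a concentration range; mean ± SD of three experiments.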

The subject of data set [4] is S1. Put plainly: Induction of pheophorbide A accumulation in human S1 cells at 20 uM incubated for 1 hr by FACScan flow cytometry. Format: functional, cell-based. The gist of the method: as §1
Data set [5] relates to S1. Put plainly: Cytotoxicity against human S1 cells after 72 hrs by MTT assay. Format: functional, cell-based. Conditions: S1, 72 h. The gist of the method:
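Cells seeded at 5000/well, allowed 24 h, then exposed to a concentration series for 72 h at 37 °C in DMSO vehicle (up to 0.5% v/v). HEK293 lines were read with CCK-8 and cancer lines with MTT. IC50 was taken from fitted dose-response curves over at least three independent experiments. Lines were kept drug-free for 7 days before assay.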
A general note: Tetrazolium assays rely on reduction of a dye to a coloured formazan, in cell work by metabolically active cells.

Data set [6] deals with T2, Broad substrate specificity ATP-binding cassette transporter ABCG2. Put plainly: Reversal of ABCG2 (unknown origin)-mediated multidrug resistance in human H460-MX20 cells assessed as fold change in topotecan IC50 at 2 uM after 72 hrs by MTT assay relative to topotecan IC50. Format: cell-based. The gist of the method:
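Cells held drug-free 7 days, seeded at 5000 per well for 24 h, then exposed 72 h to mitoxantrone or topotecan dilutions with DMSO (≤0.5%), LCA 0.5–3.0 μM, or Ko143 1.0 μM. Viability was read by MTT. IC50 came from fitted dose-response curves of three independent experiments. Fold-reversal = IC50 without modulator divided by IC50 with modulator.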

Data set [7] relates to NCI-H460. Put plainly: Effect on topotecan-induced cytotoxicity against human H460 cells assessed as fold change in topotecan IC50 at 1 uM after 72 hrs by MTT assay relative to topotecan IC50. The data set is classed as functional. The gist of the method: (§2)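 Parental S1 colon and H460 lung cancer cells were exposed for 72 h to a mitoxantrone or topotecan concentration series, with or without modulator at 0.5–3.0 μM, and read by MTT. Fold-reversal is IC50 without modulator divided by IC50 with modulator, taken from dose-response curves of three independent experiments.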

For data set [8], the system named is NCI-H460. Put plainly: Effect on topotecan-induced cytotoxicity against human H460 cells assessed as fold change in topotecan IC50 at 0.5 uM after 72 hrs by MTT assay relative to topotecan IC50. Format: functional. The gist of the method: as §2
In data set [9] the test system is NCI-H460. Put plainly: Effect on mitoxantrone-induced cytotoxicity against human H460 cells assessed as fold change in mitoxantrone IC50 at 1 uM after 72 hrs by MTT assay relative to mitoxantrone IC50. Format: functional. The gist of the method:
as §2

Data set [10] concerns the target T2, Broad substrate specificity ATP-binding cassette transporter ABCG2. Put plainly: Reversal of human ABCG2-mediated multidrug resistance in HEK293/R482 cells assessed as fold-change in topotecan IC50 at 3 uM after 72 hrs by CCK8 relative to topotecan IC50. The data set is classed as cell-based. The method in brief:
(§3)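 Cells were seeded at 5000/well for 24 h, then given colchicine, etoposide, mitoxantrone or topotecan ± non-toxic modulator (0.5–3.0 μM) for 72 h, with DMSO up to 0.5%. IC50 came from fitted curves (mean ± SD, three experiments). Fold-reversal = IC50 without modulator ÷ IC50 with modulator.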

The target is the same in data set [11]. Put plainly: Reversal of human ABCG2-mediated multidrug resistance in HEK293/R482 cells assessed as fold-change in topotecan IC50 at 2 uM after 72 hrs by CCK8 relative to topotecan IC50. Format: cell-based. The method in brief:
as §3

Data set [12] concerns HEK293. Put plainly: Effect on topotecan-induced cytotoxicity against HEK293 cells assessed as fold change in topotecan IC50 at 0.5 uM after 72 hrs by CCK8 assay relative to topotecan IC50. Format: cell-based. The note with it: human, hek293, 72 h. The gist of the method: (§4)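 Reversal assay in parental pcDNA-HEK293 and transfected HEK293 lines (ABCB1 for colchicine, ABCC1 for etoposide, ABCG2 for mitoxantrone/topotecan). Substrate drug series was given with or without nontoxic modulator (0.5, 1.0, 2.0 or 3.0 μM) for 72 h, with a CCK-8 read-out. Fold-reversal is substrate IC50 without modulator divided by IC50 with modulator. Three independent experiments.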

Data set [13] deals with HEK293. Put plainly: Effect on etoposide-induced cytotoxicity against HEK293 cells assessed as fold change in etoposide IC50 at 1 uM after 72 hrs by CCK8 assay relative to etoposide IC50. The data set is classed as cell-based. The note with it: human, hek293, 72 h. The method in brief: as §4
In data set [14] the test system is HEK293. Put plainly: Effect on Colchicine-induced cytotoxicity against HEK293 cells assessed as fold change in colchicine IC50 at 3 uM after 72 hrs by CCK8 assay relative to colchicine IC50. The data set is classed as cell-based. The note with it: human, hek293, 72 h. The method in brief: as §4

Active and inactive are the calls of the source. No cut-off for these calls is given here.

In the case of `C=CC(C)(C)c1cc(/C=C/C(=O)c2ccc(O)cc2)c(OC)cc1O` [LICOAGROCHACONE A], the Emax at 20 min at ABCG2 was 150%. Also, the Activity in the data set on S1-M1-80 [1] was found to be 0.8%. Further, the viability at 10 µM in the data set with S1-M1-80 [2] was 67.8%. The “inhibition (INH)” value in data set [3] was “Dose-dependent effect”. Also, in the data set with S1 [4], the result was inactive. Further, the IC50 with S1 [5] lay within 10 to 50 µM. Also, the “fold change (FC)” value in data set [6] worked out at 8.9; with NCI-H460 [7], 1.7; in the data set with NCI-H460 [8], 1.5; in the data set with NCI-H460 [9], 1.1; in [10] it was 4.7; in data set [11], 4.6. For the same compound, the “fold change (FC)” value with HEK293 [12] was determined as 0.9; with HEK293 [13], 0.7; in the data set with HEK293 [14], 0.9.

The IC50 is the concentration needed to halve the response being measured. Low values mean inhibition by little substance, high ones a need for much substance.
